The term IC50 denotes the concentration needed to halve the response being measured. What is called Papp is a coefficient for how fast a substance crosses the barrier. For orientation: inhibition in vivo means the drop in the measured response relative to a control, in per cent.

The nature of data set [1]: Inhibition of PDE4 in human whole blood PBMC assessed as reduction in LPS-induced TNFalpha production after 24 hrs by ELISA. The method, boiled down:
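Heparinized whole blood from healthy donors was preincubated with LPS (1 μg/mL final) at 37 °C for 10 min. It was then added to compounds in DMSO and incubated 24 h at 37 °C with agitation, then centrifuged. Serum TNF-α was measured by sandwich ELISA with TMB read-out at 450 nm. Experiments were done 2−3 times and duplicates were averaged.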
Background: An ELISA detects its analyte on a solid surface through an enzyme-linked reagent.

Data set [2] deals with 3',5'-cyclic-AMP phosphodiesterase 4B (Homo sapiens, UniProt Q07343). The experiment in a line: Inhibition of recombinant human PDE4B1 using [3H]-cAMP as substrate […] measured after 60 mins by scintillation proximity assay. The method, boiled down:
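Compounds ranged from 10 μM to 10 pM. The reaction was started with PDE4 enzyme and run 60 min at room temperature with agitation (about 10−20% conversion), then stopped with SPA beads. [3H]-AMP was counted by scintillation.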
(SPA uses beads or plates that emit light when radiolabelled molecules are held near them.)

A short description of data set [3]: Apparent permeability of the compound by PAMPA assay. The format is physicochemical. (PAMPA measures passive passage across an artificial lipid membrane.)
Data set [4] can be described thus: Thermodynamic solubility of the compound at 22 degC. The format is physicochemical. The note with it: read-out: Therm_solubility.
The subject of data set [5] is Rattus norvegicus. The experiment in a line: Antiinflammatory activity in Sprague-Dawley rat LPS-induced neutrophilia model assessed as inhibition of LPS-induced increase in netrophils in bronchoalveolar lavage at 1000 ug/kg, it administered single dose as microspray dosed 1 hr prior to nebulized LPS challenge measured after 4 hrs by flow cytometric analysis. The format is functional. Put shortly: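 Compound was suspended in PBS with 0.2% Tween 80, homogenized, and lower doses were made by 1:10 dilution. Rats (male Sprague-Dawley, 230−280 g, fasted, isoflurane) received 0.2 mL intratracheally by microsprayer, about 1 cm above the carina. Nebulized LPS challenge (30 mL over 40 min) followed 1 h later. BAL neutrophils were counted by flow cytometry 4 h after challenge.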

The species entered for data set [6] is Rattus norvegicus. The settings on record: Sprague-Dawley, 2000 ug/kg.
Data set [7] is filed under the species Rattus norvegicus. The settings on record: Sprague-Dawley, 2000 ug/kg. This is another data set of the same source.

Values after ≈ are worked out from the molar mass of the structure shown. Active and inactive are the calls of the source. The calls are words filed in the database; no cut-off is given here.

3',5'-cyclic-AMP phosphodiesterase 4B, sequence (Q07343 whole entry): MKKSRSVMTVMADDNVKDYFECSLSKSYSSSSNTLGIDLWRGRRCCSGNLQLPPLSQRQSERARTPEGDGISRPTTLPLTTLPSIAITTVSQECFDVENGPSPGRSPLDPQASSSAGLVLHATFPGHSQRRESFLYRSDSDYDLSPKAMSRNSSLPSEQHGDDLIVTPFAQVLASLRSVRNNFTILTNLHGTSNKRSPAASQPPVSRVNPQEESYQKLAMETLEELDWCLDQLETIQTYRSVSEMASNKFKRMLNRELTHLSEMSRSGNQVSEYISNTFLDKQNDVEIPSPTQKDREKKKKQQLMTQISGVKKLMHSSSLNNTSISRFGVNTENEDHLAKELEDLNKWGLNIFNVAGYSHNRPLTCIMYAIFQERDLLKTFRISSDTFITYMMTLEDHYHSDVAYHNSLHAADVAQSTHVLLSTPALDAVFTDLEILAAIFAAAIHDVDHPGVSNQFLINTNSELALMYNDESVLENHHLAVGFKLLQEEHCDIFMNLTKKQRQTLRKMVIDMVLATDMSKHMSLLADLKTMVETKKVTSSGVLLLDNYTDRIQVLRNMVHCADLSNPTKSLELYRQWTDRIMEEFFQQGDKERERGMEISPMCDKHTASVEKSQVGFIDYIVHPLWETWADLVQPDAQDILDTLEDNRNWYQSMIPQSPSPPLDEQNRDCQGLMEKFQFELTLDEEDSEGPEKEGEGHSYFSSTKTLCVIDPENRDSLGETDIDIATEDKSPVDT

For `O=C1NCCc2nc(-c3cccc(-c4cccc(O)c4)c3)cc(Nc3cccc4ncccc34)c21`, the IC50 in data set [1] came to 0.5 nM; in data set [2], 0.89 nM.

Consider `O=C1NCCc2nc(-c3ccc(F)c(F)c3)cc(Nc3cccc4ncccc34)c21`, for which the IC50 in data set [1] was 1.5 nM; in data set [2], 0.75 nM.

For the molecule `COc1cccc(Nc2cc(-c3cccc(OC)c3)nc3c2/C(=N/O)NCC3)c1`, in data set [2], the IC50 turned out to be 2000 nM.

Consider `COc1cccc(Nc2cc(-c3cccc(Sc4cccc(OC)c4)c3)nc3c2C(=O)NCC3)c1`, for which the IC50 in data set [1] amounted to 3.4 nM; in data set [2] it was 1.6 nM.

`COc1cccc(Nc2cc(-c3cccc(-c4cc(C(=O)O)ccc4O)c3)nc3c2C(=O)NCC3)c1`: the IC50 was 140 nM in data set [1] and 9.6 nM in data set [2].

For `O=C(NC1CC1)c1cccc(-c2cccc(-c3cc(Nc4cncc5ccccc45)c4c(n3)CCNC4=O)c2)c1`, the IC50 stood at 1.1 nM in data set [1] and 0.32 nM in data set [2].

With `O=C1NCCc2nc(-c3ccccc3)cc(Nc3cccc4ccccc34)c21`, the IC50 in data set [2] is 11 nM.

With `O=C1NCCc2nc(-c3ccccc3)cc(NCc3ccncc3)c21`, the IC50 in data set [2] amounted to 25 nM.

`O=C1NCCc2nc(-c3ccccc3)cc(Nc3ccc4ncccc4c3)c21`: the IC50 was 4.8 nM in data set [1] and 2.3 nM in data set [2].

Consider `CCOC(=O)c1ccc(-c2cccc(-c3cc(Nc4cccc5ncccc45)c4c(n3)CCNC4=O)c2)cc1`, for which the IC50 in data set [1] is 0.66 nM; in data set [2], 1.2 nM.

`Nc1cc(-c2ccccc2)nc2c1C(=O)NCC2`: the concentration for half-maximal inhibition (IC50) in data set [2] was determined as 2400 nM.

On to `O=C(O)c1ccc(-c2cccc(-c3cc(Nc4cccc5ncccc45)c4c(n3)CCNC4=O)c2)cc1`, for which the IC50 in data set [1] came out at 0.52 nM; in data set [2] it was 0.11 nM.

Regarding `N#C/N=C1\NCCc2nc(-c3ccc(F)c(F)c3)cc(Nc3cccc4ncccc34)c21`, the results for the IC50 in data set [1] and in data set [2] were 17 nM and 0.89 nM, respectively.

Turning to `COc1cccc(Nc2cc(-c3ccccc3)ncc2C(N)=O)c1`, the IC50 in data set [2] came out at 240 nM.

For the molecule `O=C1NCCc2nc(-c3ccccc3)cc(Nc3n[nH]c4ncccc34)c21`, the results for the IC50 in data set [1] and in data set [2] were 3 nM and 5.6 nM, respectively.

Take `COc1cccc(Nc2cc(-c3ccccc3)nc3c2C(=O)NCC3C)c1` (stereo not given): in data set [2], the IC50 was found to be 640 nM.

For `NC(=O)c1ccc(Nc2cc(-c3ccccc3)nc3c2C(=O)NCC3)cc1`, the IC50 in data set [1] stood at 4.2 nM; in data set [2] it was 1.5 nM.

With `COc1cccc(Nc2cc(-c3ccccc3)nc3c2C(=O)NC(C)C3)c1` (stereo not given), the IC50 came to 270 nM in data set [1] and 120 nM in data set [2].

For `O=C1NCCc2nc(-c3ccccc3)cc(Nc3ccc(CCO)cc3)c21`, the IC50 in data set [2] worked out at 12 nM.

On to `COc1cccc(Nc2cc(-c3cccc(-c4cccc(C(=O)NCCN(C)C)c4)c3)nc3c2C(=O)NCC3)c1`, for which the values for the IC50 in data set [1] and in data set [2] were 2.8 nM and 0.23 nM, respectively.

On to `O=C(NC1CC1)c1cccc(-c2cccc(-c3cc(Nc4ccnc5ccccc45)c4c(n3)CCNC4=O)c2)c1`, for which the IC50 came to 0.46 nM in data set [1] and 0.27 nM in data set [2].

Take `CCOC(=O)c1ccc(-c2cccc(-c3cc(Nc4cccc(OC)c4)c4c(n3)CCNC4=O)c2)cc1`: the IC50 in data set [1] was found to be 1.2 nM; in data set [2], 7.2 nM.

Take `O=C1NCCc2nc(-c3ccccc3)cc(Nc3cccc(CO)c3)c21`: in data set [2], the IC50 was found to be 24 nM.

Turning to `COc1cccc(Nc2cc(-c3cccc(-c4cccc(C(=O)NC5CC5)c4)c3)nc3c2C(=O)NCC3)c1`, the 50% inhibitory concentration (IC50) worked out at 0.43 nM in data set [1] and 2.1 nM in data set [2].

Take `O=C1NCCc2nc(-c3ccccc3)cc(Nc3cccc4ncccc34)c21`: the IC50 in data set [1] amounted to 0.92 nM; in data set [2], 0.96 nM.

For `O=C1NCCc2nc(-c3ccccc3)cc(Nc3nn(-c4ccccc4)c4ncccc34)c21`, in data set [2], the concentration for half-maximal inhibition (IC50) is 56 nM.

Turning to `COc1cccc(Nc2cc(-c3ccccc3)nc3c2C(=O)NCC3)c1`, the IC50 in data set [1] was found to be 5.4 nM; in data set [2] it was 1.6 nM. Also, the Papp in data set [3] stood at 2 ×10⁻⁶ cm/s.

On to `O=C1NCCc2nc(-c3ccccc3)cc(Nc3cccc4cnccc34)c21`, for which the IC50 in data set [2] was determined as 14 nM.

Regarding `O=C1NCCc2nc(-c3ccccc3)cc(NCCc3ccncc3)c21`, in data set [2], the IC50 was found to be 12 nM.

Turning to `COc1cccc(Nc2cc(-c3cccc(-c4cccc(C(N)=O)c4)c3)nc3c2C(=O)NCC3)c1`, the results for the IC50 in data set [1] and in data set [2] were 2.3 nM and 0.28 nM, respectively.

On to `COc1cccc(Nc2cc(-c3cc[n+]([O-])cc3)nc3c2C(=O)NCC3)c1`, for which the IC50 in data set [2] is 51 nM.

Turning to `CNC(=O)c1cnc(-c2ccccc2)cc1Nc1cccc2ncccc12`, the half-maximal inhibitory concentration (IC50) in data set [2] stood at 5800 nM.

On to `O=C1NCCc2nc(-c3ccccc3)cc(Nc3cccc4c3ccc[n+]4[O-])c21`, for which the figures for the IC50 in data set [1] and in data set [2] were 0.47 nM and 0.43 nM, respectively.

In the case of `COC(=O)c1ccc(O)c(-c2cccc(-c3cc(Nc4cccc(OC)c4)c4c(n3)CCNC4=O)c2)c1`, the IC50 in data set [1] turned out to be 4.2 nM; in data set [2], 5.6 nM.

Regarding `COc1cccc(Nc2cc(-c3cccc(OC)c3)nc3c2/C(=N/C#N)NCC3)c1`, in data set [2], the IC50 was 13 nM.

For the molecule `NC(=O)c1cccc(Nc2cc(-c3ccccc3)nc3c2C(=O)NCC3)c1`, the IC50 in data set [2] stood at 12 nM.

`COc1cc(Nc2cc(-c3ccccc3)nc3c2C(=O)NCC3)ccc1C(=O)O`: the IC50 in data set [1] amounted to 9.9 nM; in data set [2], 2.3 nM.

With `COc1cc(Nc2cc(-c3ccccc3)nc3c2C(=O)NCC3)cc(OC)c1`, the IC50 in data set [2] was 27 nM.

As for `COc1cccc(Nc2cc(-c3ccncc3)nc3c2C(=O)NCC3)c1`, the results for the half-inhibitory concentration (IC50) in data set [1] and in data set [2] were 6.5 nM and 3.6 nM, respectively.

For `O=C(NC1CC1)c1cccc(-c2cccc(-c3cc(Nc4cccc5c4ccc[n+]5[O-])c4c(n3)CCNC4=O)c2)c1`, the IC50 in data set [1] turned out to be 0.075 nM; in data set [2], 0.045 nM.

As for `COc1cccc(Nc2cc(-c3cccc(-c4cccc(O)c4)c3)nc3c2C(=O)NCC3)c1`, the half-maximal inhibitory concentration (IC50) in data set [1] is 4.2 nM; in data set [2], 1.8 nM.

For `Cn1nc(Nc2cc(-c3ccccc3)nc3c2C(=O)NCC3)c2cccnc21`, the IC50 in data set [2] was 11 nM.

Consider `NC(=O)c1cnc(-c2ccccc2)cc1Nc1cccc2ncccc12`, for which the IC50 in data set [2] was 35 nM.

`COc1cccc(Nc2cc(-c3ccccc3OC)nc3c2C(=O)NCC3)c1`: the IC50 in data set [2] came to 32 nM.

With `COc1cccc(Nc2cc(-c3cccc(OC)c3)nc3c2C(=O)NCC3)c1`, in data set [2], the IC50 turned out to be 8.4 nM.

With `O=C(Nc1c(Cl)cncc1Cl)c1ccc(OC(F)F)c(OCC2CC2)c1` [ROFLUMILAST], the IC50 in data set [1] turned out to be 4 nM. The solubility thermodynamic in data set [4] is 0.52 µg/mL (≈ 1.29 µM). Besides, the inhibition in vivo at 1 mg/kg with Rattus norvegicus [5] amounted to 80%. For the same molecule, the inhibition result in the data set filed under Rattus norvegicus [6] was “Active”. Further, the inhibition result in the data set filed under Rattus norvegicus [7] was “inactive”.

`Cc1ccncc1Nc1cc(-c2ccccc2)nc2c1C(=O)NCC2`: the IC50 in data set [2] came to 42 nM.

On to `N#Cc1cccc(Nc2cc(-c3ccccc3)nc3c2C(=O)NCC3)c1`, for which the IC50 worked out at 13 nM in data set [1] and 3.3 nM in data set [2].

With `COc1cccc(Nc2nc(-c3ccccc3)nc3c2C(=O)NCC3)c1`, the IC50 is 40 nM in data set [1] and 52 nM in data set [2].

Regarding `CN(C)CCCNC(=O)c1cccc(-c2cccc(-c3cc(Nc4cccc5ncccc45)c4c(n3)CCNC4=O)c2)c1`, the IC50 turned out to be 0.36 nM in data set [1] and 0.11 nM in data set [2].

In the case of `O=C1NCCc2nc(-c3ccccc3)cc(Nc3ccc(C[C@@H](O)CO)cc3)c21`, the IC50 is 0.49 nM in data set [1] and 8.7 nM in data set [2].

As for `COc1cccc(Nc2cc(-c3cccc(-c4ccc(C(=O)O)cc4)c3)nc3c2C(=O)NCC3)c1`, the IC50 stood at 5.7 nM in data set [1] and 0.35 nM in data set [2]. Further, the Papp in data set [3] was found to be 3.5 ×10⁻⁶ cm/s.

For the molecule `COc1cccc(Nc2cc(C3CC3)nc3c2C(=O)NCC3)c1`, the IC50 in data set [2] is 8.5 nM.

Turning to `COc1cccc(Nc2cc(-c3cccc(Br)c3)nc3c2C(=O)NCC3)c1`, the IC50 in data set [2] is 8.2 nM.

Values taken from ChEMBL document CHEMBL4033796, “4-Amino-7,8-dihydro-1,6-naphthyridin-5(6 H)-ones as Inhaled Phosphodiesterase Type 4 (PDE4) Inhibitors: Structural Biology and Structure-Activity Relationships” (J Med Chem, 2018).
